Each block holds one molecule with its values, some of them ahead of it.
Assays:
Parameters in all cases: dose 50 mg/kg, route oral
Conditions in all cases: in vivo
[1] = test system: Rattus norvegicus; assay: Metabolic stability in Sprague-Dawley rat assessed as urinary excretion of allo-hydroxymatairesinol at 50 mg/kg, po after 48 hrs; type: ADME, organism-based, Urine
Outline: (§1)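 Five female Sprague-Dawley rats on RM1 diet received a single oral gavage of the lignan preparation in vehicle at 50 mg/kg. Individual 48 h urine was hydrolysed enzymatically, solid-phase extracted at pH 4.0 and measured by negative-ion HPLC-MS/MS MRM against calibration curves in spiked blank rat urine. Background was subtracted. Excretion is excreted molar amount per administered molar amount of that same component, reported as mean ± SD.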

[2] = test system: Rattus norvegicus; assay: Metabolic stability in Sprague-Dawley rat assessed as conversion to allo-hydroxymatairesinol level at 50 mg/kg, po after 48 hrs; type: ADME, organism-based
Outline: (§2)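 Five female Sprague-Dawley rats were kept on RM1 diet before and during the study. A knotwood-derived lignan preparation was given once by oral gavage in vehicle at 50 mg/kg, and individual urine was collected over 48 h. Urine was enzymatically hydrolysed, solid-phase extracted at pH 4.0 and analysed by negative-mode HPLC-ESI-MS/MS MRM. Pre-dose background was subtracted. Conversion is excreted molar amount per total administered molar amount, reported as mean ± SD.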

[3] = test system: Rattus norvegicus; assay: Metabolic stability in Sprague-Dawley rat assessed as urinary excretion of hydroxymatairesinol at 50 mg/kg, po after 48 hrs; type: ADME, organism-based, Urine; outline: as §1
[4] = test system: Rattus norvegicus; assay: Metabolic stability in Sprague-Dawley rat assessed as conversion to hydroxymatairesinol level at 50 mg/kg, po after 48 hrs; type: ADME, organism-based; outline: as §2
[5] = test system: Rattus norvegicus; assay: Metabolic stability in Sprague-Dawley rat assessed as urinary excretion of isohydroxymatairesinol at 50 mg/kg, po after 48 hrs; type: ADME, organism-based, Urine; outline: as §1
[6] = test system: Rattus norvegicus; assay: Metabolic stability in Sprague-Dawley rat assessed as conversion to isohydroxymatairesinol level at 50 mg/kg, po after 48 hrs; type: ADME, organism-based; outline: as §2

Activity [1]: 14.3%
Activity [2]: 1400 nmol
SMILES: COc1cc(C[C@H]2C(=O)OC[C@@H]2[C@@H](O)c2ccc(O)c(OC)c2)ccc1O

Activity [3]: 6%
Activity [4]: 1100 nmol
SMILES: COc1cc(C[C@H]2C(=O)OC[C@@H]2[C@H](O)c2ccc(O)c(OC)c2)ccc1O [HYDROXYMATAIRESINOL]

Activity [5]: 5.9%
Activity [6]: 39 nmol
SMILES: COc1cc(C[C@H]2C(=O)O[C@H](c3ccc(O)c(OC)c3)[C@H]2CO)ccc1O [ISOHYDROXYMATAIRESINOL]

From ChEMBL document CHEMBL1151222, “A new lariciresinol-type butyrolactone lignan derived from hydroxymatairesinol and its identification in spruce wood” (J Nat Prod, 2004)
